Reference: ChEMBL document CHEMBL2040804, “A SAR study on a series of synthetic lipophilic chalcones as inhibitor of transcription factor NF-κB” (Eur J Med Chem, 2012)

Legend:
Type in all cases: cell-based
RAW264.7 [1] = assay: Inhibition of LPS-induced NF-kappaB activation in mouse RAW264.7 cells transfected with IKKbeta-pSV-b-galactosidase control vector at 30 uM after 20 hrs by secretory alkaline phosphatase assay
Outline: (§1)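 RAW 264.7 cells stably carrying a pNF-κB-SEAP-NPT reporter were transfected by lipofectamine with a constitutively active IKKβ vector plus pSV-β-galactosidase control vector. Cells were treated with samples for 20 h. Culture medium aliquots were heated at 65 °C for 5 min and reacted with 4-methylumbelliferyl phosphate in the dark. SEAP fluorescence was read at ex 360/em 449 nm and normalized to β-galactosidase activity.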

[2] = Inhibition of LPS-induced NF-kappaB activation in mouse RAW264.7 cells transfected with IKKbeta-pSV-b-galactosidase control vector after 20 hrs by secretory alkaline phosphatase assay; outline: as §1
RAW264.7 [3] = assay: Cytotoxicity against mouse RAW264.7 cells by MTT assay

| SMILES | inhibition (RAW264.7 [1]) [%] | IC50 [2] [µM] | IC50 (RAW264.7 [3]) [µM] |
| --- | --- | --- | --- |
| CCCCCCCCCCCCOc1cccc(O)c1C(=O)CCc1ccc(O)cc1 | 52 | > 30 | > 30 |
| CCCCCCOc1cccc(O)c1C(=O)/C=C/c1ccc(O)cc1 | 15 | > 30 | > 30 |
| CCCCCCCCCCCCOc1cccc(O)c1C(=O)/C=C/c1ccc(O)cc1 | 100 | 9.4 | > 30 |
| CCCCCCCCCCCCCCCCCCOc1cccc(O)c1C(=O)/C=C/c1ccc(O)cc1 | 22 | > 30 | > 30 |
| CCCCCCCCCCOc1cccc(O)c1C(=O)/C=C/c1ccc(OC)cc1 | 18 | > 30 | > 30 |
| CCCCCCCCCCOc1cccc(O)c1C(=O)/C=C/c1ccccc1O | 45 | > 30 | > 30 |
| O=C(/C=C/c1ccc(O)cc1)c1c(O)cccc1OCC1CCCCC1 | 60 | > 30 | > 30 |
| CCCCCCOc1cccc(O)c1C(=O)/C=C/c1ccc(OCCCCC)cc1 | 17 | > 30 | > 30 |
| O=C(/C=C/c1ccc(O)cc1)c1c(O)cccc1OCc1ccccc1 | 28 | > 30 | > 30 |
| CCCCCCCCCCOc1cccc(O)c1C(=O)/C=C/c1ccc(O)cc1 | 100 | 2.7 | > 30 |
| CCCCCCCCCCOc1cccc(O)c1C(=O)/C=C/c1cccc(O)c1 | 22 | > 30 | > 30 |
| CCCCCCCCCCOc1cccc(O)c1C(=O)/C=C/c1cc(OC)c(O)c(OC)c1 | 53 | > 30 | > 30 |
| CCCCCCCCCCCCCCOc1cccc(O)c1C(=O)/C=C/c1ccc(OCCCCCCCCCCCCC)cc1 | 10 | > 30 | > 30 |
| CCCCCCCCCCCCOc1cccc(O)c1C(O)CCc1ccc(O)cc1 (configuration not stated) | 80 | > 30 | > 30 |
| CCCCCCCCOc1cccc(O)c1C(=O)/C=C/c1ccc(O)cc1 | 100 | 5 | > 30 |
| CCCCCCCCCCOc1cccc(O)c1C(=O)/C=C/c1ccc(Cl)c(Cl)c1 | 26 | > 30 | > 30 |
| CCCCCCCCCCCCCCOc1cccc(O)c1C(=O)/C=C/c1ccc(O)cc1 | 100 | 4.2 | > 30 |
| CCCCCCCCCCOc1cccc(O)c1C(=O)/C=C/c1ccc(O)c(Cl)c1 | 100 | 9.6 | > 30 |
| CCCCCCCCCCCCCCOc1ccc(C(=O)/C=C/c2ccc(O)cc2)c(O)c1 | 50 | 29 | > 30 |
| CCCCCCCCCCCCCCCCOc1cccc(O)c1C(=O)/C=C/c1ccc(O)cc1 | 42 | > 30 | > 30 |
| CC(C)CCOc1cccc(O)c1C(=O)/C=C/c1ccc(O)cc1 | 100 | 10 | > 30 |
| CCCCCCCCCCOc1cccc(O)c1C(=O)/C=C/c1ccc(C)cc1 | 8 | > 30 | > 30 |
| CCCCCCCCC(CCCCCC)CCOc1cccc(O)c1C(=O)/C=C/c1ccc(O)cc1 (configuration not stated) | 100 | 9.6 | > 30 |
| CCCCC/C=C\CCCCOc1cccc(O)c1C(=O)/C=C/c1ccc(O)cc1 | 8 | > 30 | > 30 |
